{"data": "Published values pooled from the literature", "target": "Serine/threonine-protein kinase MARK2 (MARK2, Homo sapiens, UniProt Q7KZI7)", "note": "Lines come from different studies, so protocols differ."}
{"Compound": "O=C(c1ccc(Nc2nccc(-c3cc4ccccc4s3)n2)cc1)N1CCC(N2CCCC2)CC1", "assay": "binding, competition with immobilised ligand", "conditions": "1 µM", "remaining binding [%]": 91}
{"Compound": "O=C(NCC1CCOCC1)c1n[nH]cc1NC(=O)c1c(F)cccc1F", "assay": "binding, competition with immobilised ligand", "conditions": "1 µM", "remaining binding [%]": 71}
{"Compound": "CS(=O)(=O)NCC[C@H](NC(=O)c1cncc2c1cnn2-c1ccc(F)cc1)c1ccnc(S(C)(=O)=O)c1", "assay": "cell-free assay, competition with immobilised ligand", "conditions": "1 µM", "remaining binding [%]": 75}
{"Compound": "COc1ccnn2ncc(-c3ccnc(N(C)C)n3)c12", "assay": "binding", "conditions": "1 µM", "remaining binding [%]": 92}
{"Compound": "CNC(=O)[C@@H]1CC[C@@H](n2c(-c3ccc4cnccc4c3)nc3ccc(C(=O)NCc4cccc(C(N)=O)c4)cc32)C1", "assay": "binding, competition with immobilised ligand", "conditions": "1 µM", "remaining binding [%]": 100}
{"Compound": "O=C(NCCCN1CCOCC1)c1ccc(Nc2ncc(Cl)c(-c3ccc(Cl)s3)n2)cc1", "assay": "binding, competition with immobilised ligand", "conditions": "1 µM", "remaining binding [%]": 74}
{"Compound": "Cc1cnn2ncc(-c3ccnc(N(C)C)n3)c2c1", "assay": "binding", "conditions": "1 µM", "remaining binding [%]": 100}
{"Compound": "COc1cnc(Nc2cccc(S(N)(=O)=O)c2)nc1N1CCN(c2ccccc2)CC1", "assay": "binding, competition with immobilised ligand", "conditions": "1 µM", "remaining binding [%]": 88}
{"Compound": "C[C@H](c1ccc(F)cc1)N(Cc1cccc(C(=O)O)c1)C(=O)c1cnc2ccccc2c1", "assay": "cell-free assay, competition with immobilised ligand", "conditions": "1 µM", "remaining binding [%]": 80}
{"Compound": "CN(C)c1nccc(-c2cnn3ncccc23)n1", "assay": "binding", "conditions": "1 µM", "remaining binding [%]": 96}
{"Compound": "O=C(Nc1cccnn1)N1CCC(=Cc2cccc(Oc3ccc(C(F)(F)F)cn3)c2)CC1", "assay": "cell-free assay, competition with immobilised ligand", "conditions": "1 µM", "remaining binding [%]": 100}
{"Compound": "N[C@H]1CCN(c2nccc(-c3cnn4ncccc34)n2)C1", "assay": "binding", "conditions": "1 µM", "remaining binding [%]": 100}
{"Compound": "O=C(c1ccc(Nc2ncc(Cl)c(-c3cc4ccccc4s3)n2)cc1)N1CCC(N2CCCC2)CC1", "assay": "binding, competition with immobilised ligand", "conditions": "1 µM", "remaining binding [%]": 80}
{"Compound": "CCN1CCN(Cc2ccc(C(=O)Nc3ccc(C)c(Oc4ccc5c(c4)CC(=O)N5)c3)cc2C(F)(F)F)CC1", "assay": "binding, competition with immobilised ligand", "conditions": "1 µM", "remaining binding [%]": 100}
{"Compound": "C[C@H](c1ccnc(Nc2nc3ccc(-c4cc(N(C)C)ncn4)cc3[nH]2)c1)N1CCN(C(=O)CC(F)(F)F)CC1", "assay": "cell-free assay, competition with immobilised ligand", "conditions": "0.1 µM", "remaining binding [%]": 100}
{"Compound": "CN(C)c1ncc(F)c(-c2cnn3ncccc23)n1", "assay": "binding", "conditions": "1 µM", "remaining binding [%]": 72}
{"Compound": "CO[C@@H](C)c1c(Nc2ccc([C@@H](N(C)C(=O)C3CCS(=O)(=O)CC3)C(F)(F)F)cc2)cnc2cc(Cl)nn12", "assay": "cell-free assay, competition with immobilised ligand", "conditions": "1 µM", "remaining binding [%]": 100}
{"Compound": "c1cncc(-c2cccc(Nc3nccc(NC4CCCCC4)n3)c2)c1", "assay": "binding, competition with immobilised ligand", "conditions": "10 µM", "remaining binding [%]": 81}
{"Compound": "F[C@@H]1CCN(c2nccc(-c3cnn4ncccc34)n2)C1", "assay": "binding", "conditions": "1 µM", "remaining binding [%]": 100}
{"Compound": "COc1ccc2cc(OCC3(C(=O)O)CN(C(=O)c4ccc(F)cc4)C3)ccc2c1", "assay": "cell-free assay, competition with immobilised ligand", "conditions": "1 µM", "remaining binding [%]": 91}
{"Compound": "Nc1ncc2c(n1)-c1c([nH]c3ccc(C#CC4CC4)cc13)CCCC2", "assay": "binding, competition with immobilised ligand", "conditions": "1 µM", "remaining binding [%]": 94}
{"Compound": "FC(F)(F)Oc1cccc(-c2cnc3ccc(-c4ccncc4)nn23)c1", "assay": "cell-free assay, competition with immobilised ligand", "conditions": "5 µM", "remaining binding [%]": 64}
